Compound activity from PubChem.
PfGluPho inh = PfG6PD (Plasmodium falciparum) enzyme inhibition. PfGluPho enzyme, NADPH resazurin-diaphorase fluorescence. inhibition, % at 20 µM. hit rate 0.78% among 350,000. AID 504690;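 active means inhibition reaching at least a set limit at 20 µM in the primary screen, cut at about 59% in these data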;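 further: 0% = DMSO wells with substrate and 100% = DMSO wells lacking glucose-6-phosphate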
Diaph inh CS = inhibits diaphorase or chemically oxidizes, flagging diaphorase assay artifacts. diaphorase resazurin-to-resorufin fluorescence, NADH, 16 min; bacterial (C. kluyveri) enzyme, not human. inhibition, % at 20 µM. hit rate 0.69% among 190,000. AID 1217;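 active means primary screen inhibition at 20 µM above a set limit, cut at about 50% in these data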;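 further: plate controls were DMSO with full reaction for no effect and wells lacking NADH for full effect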
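Test system: bacterial diaphorase enzyme (C. kluyveri); Quantity: 0.14 U/mL diaphorase, enzyme working solution; Times: reaction incubation of 16 min at room temperature; Measured by: fluorescence of resorufin formed from resazurin, Ex 544/Em 590 nm; Benchmarks: positive control minus NADH, DMSO neutral control.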
HKDC1 inh = HKDC1 (human) hexokinase inhibition | recombinant HKDC1, G6PDH/diaphorase resazurin coupled fluorescence | inhibition, % at 20 µM | AID 493160 | Q2TB90 | hit rate 0.16% among 340,000;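 active means inhibition above about 35% when tested at 20 µM, limit read from the data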;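 further: plate controls were DMSO wells with enzyme for no effect and DMSO wells lacking enzyme for full effect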
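Assay system – recombinant HKDC1 (HK5) hexokinase enzyme, produced in-house · Input – HKDC1 at 5 µg/mL · Reagent – glucose plus 1 mM ATP as hexokinase substrates · Timing – 90 min reaction incubation at room temperature, dark · Measured by – G6PDH/diaphorase-coupled fluorescence, 1 mM NADP, 100 µM resazurin, 525/613 nm · Benchmarks – DMSO-enzyme wells negative, buffer-substituted wells positive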
Tb hexokinase = T. brucei hexokinase 1 inhibition; hit rate 0.11% among 220,000; recombinant TbHK1, G6PDH-coupled NADH A340; inhibition, % at 10 µM;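 active means inhibition of 50% or more in the single-dose primary screen; inactive means inhibition below 50%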
G6PDH counter = L. mesenteroides G6PDH inhibition counter-screen; Purified L. mesenteroides G6PDH, diaphorase/resazurin coupled fluorescence, 45 min; inhibition, % at 5 µM; hit rate 0.12% among 200,000; AID 1020; in the data active means inhibition above about 50%
Diaphorase act = diaphorase activation or chemical reduction counter-screen | AID 1229 | hit rate 0.005% among 190,000 | activation factor at 20 µM | Diaphorase/resazurin coupled assay, resorufin fluorescence, 16 min; active compounds read high; 1 = vehicle wells, 0 = NADH-free wells;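 active means diaphorase activity raised at least twofold by the compound at 20 µM; inactive means activation factor below 2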
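Assay system: bacterial diaphorase enzyme (C. kluyveri) / Input: enzyme 0.07 U/mL final / Medium: 50 mM HEPES pH 7.4 with 4.542 mM MgCl2, 0.005% Tween 20 / Doses: single compound dose of 20 µM, 1% DMSO final / Incubation: 16 min enzyme reaction, ambient temperature / Signal: fluorescence, excitation 544 nm and emission 590 nm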
* marks the source's active call; other numbers are inactive results; · = not tested or not shown. Rows were chosen to be rich in hits. Some 1.3% of all compounds tested hit in one or more screens of this group.

SMILES | PfGluPho inh | Diaph inh CS | HKDC1 inh | Tb hexokinase | G6PDH counter | Diaphorase act
O=c1c2oc3ccccc3c2[nH]c(=S)n1-c1ccc(F)cc1 | 6.4 | 59.0* | -0.9 | -13.0 | -1.1 | 0.4
CCOC(=O)c1sc(=S)n(-c2cc(F)ccc2F)c1N | 21.6 | 14.6 | 10.4 | -24.8 | 3.6 | 0.9
OCC(CO)(CO)N=Cc1c(O)ccc2ccccc12 | 34.5 | 57.3* | 10.2 | -10.8 | 34.2 | 0.4
CC(=O)c1c(N2CCCC2)nc(=S)n(-c2ccccc2)c1C | -5.1 | 54.2* | -13.5 | -2.9 | -4.9 | 0.5
COc1ccc(S(=O)(=O)/N=C2/C=CC(=O)C(C)=C2C)cc1 | 62.0* | 28.6 | 51.8* | -4.7 | 39.8 | 0.7
O=C(Nc1ccc2nc(-c3ccco3)c(-c3ccco3)nc2c1)N1CCCCCC1 | 47.5 | 93.7* | 45.2* | 3.0 | -10.2 | 0.1
COc1cccc(C(=O)NC2CC3CCCC(C2)N3CC(=O)Nc2ccccc2)c1 (stereo not given) | 38.6 | 57.5* | 27.5 | 20.0 | 10.6 | 0.4
CCn1c(C)c(C(C)=O)c(N2CCN(c3ccccn3)CC2)nc1=S | 2.9 | 62.5* | -7.5 | -15.2 | 1.6 | 0.4
Cc1cc(-c2n[nH]c(=S)n2/N=C/C=C/c2ccccc2)n[nH]1 | 25.1 | 50.0* | -10.3 | -10.0 | 6.1 | 0.5
COc1ccc(C(=O)Nc2cccc([N+](=O)[O-])c2)cc1Br | 9.8 | · | -5.2 | 1.6 | · | ·
Cc1ccc2ncnc(NCCCCCC(=O)O)c2c1 | 7.7 | -1.5 | -6.6 | 5.6 | 4.0 | 1
Cc1ccc(-n2c(C)nnc2SCC(=O)N2CCc3ccccc3C2)cc1 | 1.7 | 6.1 | -1.5 | 1.0 | -7.6 | 0.9
C#CCOCCOCCOCCNc1nc(N2CCN(C(=O)CCCCCCCCCCNC(=O)[C@H]([C@@H](C)CC)n3cc(CCCCCN)nn3)CC2)nc(N2CCN(C(=O)CCCCCCCCCCNC(=O)[C@H](CO)n3cc(CCCCCN)nn3)CC2)n1 | 60.7* | · | -2.9 | · | · | ·
C#CCOCCOCCOCCNc1nc(N2CCN(C(=O)CCCCCCCCCCNC(=O)[C@H]([C@@H](C)CC)n3cc(CCCCN=C(N)N)nn3)CC2)nc(N2CCN(C(=O)CCCCCCCCCCNC(=O)[C@H](CO)n3cc(CCCCCN)nn3)CC2)n1 | 64.2* | · | 6.3 | · | · | ·
C#CCNC(=O)C1=C[C@@H](c2coc3ccccc3c2=O)C[C@@H](OCc2ccc(CO)cc2)O1 | -1.0 | 5.4 | 1.1 | -10.8 | 6.1 | 0.9
CCN1/C(=C2\SC(=S)N(Cc3ccccc3)C2=O)Sc2ccccc21 | -19.0 | 8.2 | -5.2 | 8.2 | -18.0 | 0.9
O=C(Nc1cccn(Cc2cccc(F)c2)c1=O)NC1CCCCC1 | 3.8 | 50.3* | 5.5 | 0.4 | 15.4 | 0.5
COc1ccccc1OCCNC(=O)CSC(=S)N1CCCC1 | 9.3 | · | 1.9 | · | · | ·
CCN1CCN(c2cc(N3CCN(C(=O)c4ccco4)CC3)c3c4c(onc24)-c2ccccc2C3=O)CC1 | 67.9* | · | 18.5 | · | · | ·
N#C/C(=C\c1cccnc1)c1nc2c(s1)CCCC2 | -1.2 | 11.8 | -2.0 | -15.7 | 4.4 | 0.9
Cc1ccc(Cl)cc1NC(=O)N[C@@H](CC(C)C)C(=O)O | -2.6 | · | -1.9 | -9.2 | · | ·
Cc1ccc(NCc2ccc(O)c3ncccc23)cc1 | 17.8 | 69.8* | -1.9 | 0.3 | 43.2 | 0.3
